# Calls of active or inactive are those of the source. No cut-off for these calls is given here.
# What was measured:
# Heme [1] = assay: Inhibition of heme crystallization after 16 hrs
# How it was run: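 Heme crystal extension was seeded with 2.5 nmol heme crystal and run with 50 µM heme in 0.1 M ammonium acetate, pH 4.8, at 37°C for 16 h. Crystal extension was quantified by the differential solubility of free versus crystalline heme in 0.15 M sodium bicarbonate. IC50 came from a four-parameter logistic fit and is given as mean ± s.e.m. of triplicate experiments.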
# Heme [2] = assay: Displacement of [3H]astemizole from free heme crystal at 15 uM after 16 hrs by scintillation counting
# How it was run: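 [3H]-astemizole (27 Ci/mmol) was incubated in triplicate with a 5 nmol heme crystal seed and 50 µM heme in 0.1 M ammonium acetate, pH 4.8, for 16 h at 37°C. Crystal was pelleted, sonicated, and spun through 1.7 M sucrose at 200,000 × g. The pellet was decrystallized in 50 mM NaOH/2% SDS and counted by scintillation.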
# Plasmodium falciparum [3] = assay: Antimalarial activity against Plasmodium falciparum Dd2 assessed as inhibition of parasite growth after 48 to 96 hrs by [3H]hypoxanthine incorporation assay; type: functional, organism-based
# How it was run: (§1)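 Synchronized ring-stage parasites in RPMI 1640 with 10% human serum, 0.2% parasitemia and 2-4% hematocrit, were exposed to drug for 48 or 96 h with [3H]-hypoxanthine. Growth was read as radioactive incorporation. IC50 came from a four-parameter logistic fit and is given as mean ± s.e.m. of triplicate experiments.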
# Plasmodium falciparum [4] = assay: Antimalarial activity against Plasmodium falciparum ItG assessed as inhibition of parasite growth after 48 to 96 hrs by [3H]hypoxanthine incorporation assay; type: functional, organism-based; how it was run: as §1
# Heme [5] = assay: Inhibition of heme crystallization at 7.5 uM after 24 hrs at pH 5.2 - 5.6
# Plasmodium falciparum [6] = assay: Antimalarial activity against Plasmodium falciparum 3D7 assessed as inhibition of parasite growth after 48 to 96 hrs by [3H]hypoxanthine incorporation assay; type: functional, organism-based; how it was run: as §1
# Plasmodium falciparum [7] = assay: Antiplasmodial activity against Plasmodium falciparum infected in erythrocytes assessed as stabilization of free heme at 0.05 uCi after 16 hrs by scintillation counting; type: functional, organism-based; details: tested as the 3H-labelled form
# Plasmodium vinckei [8] = assay: Antimalarial activity against chloroquine-sensitive Plasmodium vinckei infected in mice (Mus musculus) assessed as reduction in parasitemia at 30 mg/m'2, intraperitoneally […]; type: functional
# Plasmodium yoelii [9] = assay: Antimalarial activity against chloroquine-sensitive Plasmodium yoelii 17X infected in mice (Mus musculus) assessed as reduction in parasitaemia at 15 mg/m'2, […] administered 2 hrs post infection […]; type: functional
# Plasmodium yoelii [10] = assay: Antimalarial activity against chloroquine-sensitive Plasmodium yoelii 17X infected in mice (Mus musculus) assessed as complete cure from parasite infection at 300 mg/m'2, perorally daily for 4 days administered 2 hrs post infection measured on day 4; type: functional, organism-based
# How it was run: (§2)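 P. yoelii 17X lethal strain was used in male C57/BL6 mice (5-6 weeks, 25 ± 2 g), assessed by the 4-d suppression test. Drug or an equal volume of vehicle was given intraperitoneally or per os. Parasitemia is reported as mean ± s.e.m. Cure meant survival to day 30 with cleared parasitemia and no recrudescence over a further 30 days. Two-tailed t-test was used.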
# Plasmodium vinckei [11] = assay: Antimalarial activity against chloroquine-sensitive Plasmodium vinckei infected in mice (Mus musculus) assessed as complete cure from parasite infection at 300 mg/m'2, perorally qd for 4 days administered 2 hrs post infection measured on day 4; type: functional
# How it was run: (§3)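 Male C57/BL6 mice (5-6 weeks, 25 ± 2 g) were infected with the P. vinckei Rhodain strain and assessed by the 4-d parasite suppression test. Astemizole tartrate or acetate, or an equal volume of vehicle, was given intraperitoneally or per os. Parasitemia is reported as mean ± s.e.m. Cure meant survival to 30 days post infection with parasitemia cleared and no recrudescence over the next 30 days. Two-tailed Student's t-test was used.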
# Plasmodium vinckei [12] = assay: Antimalarial activity against chloroquine-sensitive Plasmodium vinckei infected in mice (Mus musculus) assessed as complete cure from parasite infection at 30 mg/m'2, intraperitoneally qd for 4 days administered 2 hrs post infection measured on day 5; type: functional; how it was run: as §3
# Plasmodium yoelii [13] = assay: Antimalarial activity against chloroquine-sensitive Plasmodium yoelii 17X infected in mice (Mus musculus) assessed as complete cure from parasite infection at 15 mg/m'2, intraperitoneal daily for 4 days administered 2 hrs post infection measured on day 5; type: functional, organism-based; how it was run: as §2
# [14] = Drug level in chloroquine-sensitive Plasmodium falciparum 3D7 culture at 1.5 uCi after 20 hrs; type: ADME; details: plasmodium falciparum 3d7, 20 h
# [15] = Drug level in chloroquine-sensitive Plasmodium falciparum Dd2 culture at 1.5 uCi after 20 hrs; type: ADME; details: plasmodium falciparum dd2, 20 h
# [16] = Drug level in Plasmodium falciparum 3D7 infected erythrocyte lysate at 1.5 uCi after 20 hrs; type: ADME, cell-based
# [17] = Drug level in Plasmodium falciparum Dd2 infected erythrocyte lysate at 1.5 uCi after 20 hrs; type: ADME, cell-based
# [18] = Drug level in chloroquine-sensitive Plasmodium falciparum 3D7 lysate at 1.5 uCi after 20 hrs; type: ADME; details: plasmodium falciparum 3d7, 20 h
# [19] = Drug level in chloroquine-resistant Plasmodium falciparum Dd2 lysate at 1.5 uCi after 20 hrs; type: ADME; details: plasmodium falciparum dd2, 20 h
# How it was run: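 Duplicate 12 mL ring-synchronized cultures (RPMI 1640, 10% human serum; 5% parasitemia) incubated 20 h with 1.5 µCi tritiated drug. Trophozoite-stage erythrocytes harvested and washed once. Hemozoin released by hypotonic lysis, then pelleted through 1.7 M sucrose/50 mM Tris-HCl pH 8.0 at 200,000 × g for 15 min. Pellet decrystallized in 50 mM NaOH, 2% SDS; radioactivity read by scintillation counting.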
# [20] = Drug level in hemozoin of Plasmodium falciparum 3D7 at 1.5 uCi after 20 hrs; type: ADME; details: plasmodium falciparum 3d7, 20 h
# How it was run: (§4)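 Duplicate 12 mL ring-stage cultures at 5% parasitemia were incubated with 1.5 µCi [3H]-astemizole for 20 h. Erythrocytes were harvested at the trophozoite stage and washed. Hemozoin was extracted by hypotonic lysis and purified by sucrose-cushion ultracentrifugation, then decrystallized in NaOH/SDS and counted by scintillation.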
# [21] = Drug level in hemozoin of Plasmodium falciparum Dd2 at 1.5 uCi after 20 hrs; type: ADME; details: plasmodium falciparum dd2, 20 h; how it was run: as §4
# Plasma = assay: Metabolic stability in human plasma assessed as desmethylastemizole half life; type: ADME, cell-free
# [22] = Oral bioavailability in human; type: ADME, organism-based; details: in vivo, read-out: Activity
# Plasmodium vinckei [23] = assay: Antimalarial activity against chloroquine-sensitive Plasmodium vinckei infected in mice (Mus musculus) assessed as reduction in parasitemia at 15 mg/m'2, intraperitoneally […]; type: functional
# Plasmodium vinckei [24] = assay: Antimalarial activity against chloroquine-sensitive Plasmodium vinckei infected in mice (Mus musculus) assessed as complete cure from parasite infection at 15 mg/m'2, intraperitoneally qd for 4 days administered 2 hrs post infection measured on day 5; type: functional; how it was run: as §3
smiles,measurement,setting,value
CC1(C)S[C@@H]2[C@H](NC(=O)[C@H](N)c3ccccc3)C(=O)N2[C@H]1C(=O)O,inhibition,Heme [1],inactive
same,Activity,Heme [2],inactive
CCN(CC)CCCC(C)Nc1c2ccc(Cl)cc2nc2ccc(OC)cc12 (stereo unspecified),inhibition,Heme [1],Active
same,Activity,Heme [2],Active
COc1ccc(CCN2CCC(Nc3nc4ccccc4n3Cc3ccc(F)cc3)CC2)cc1 [ASTEMIZOLE],IC50,Plasmodium falciparum [3],457 nM
same,IC50,Plasmodium falciparum [4],734 nM
same,IC50,Heme [1],12300 nM
same,inhibition,Heme [5],Active
same,IC50,Plasmodium falciparum [6],227 nM
same,Activity,Plasmodium falciparum [7],Active
same,inhibition (INH),Plasmodium vinckei [8],80%
same,inhibition (INH),Plasmodium yoelii [9],44%
same,Activity,Plasmodium yoelii [10],Active
same,Activity,Plasmodium vinckei [11],Active
same,Activity,Plasmodium vinckei [12],inactive
same,Activity,Plasmodium yoelii [13],inactive
OC(c1cc(C(F)(F)F)nc2c(C(F)(F)F)cccc12)C1CCCCN1 (stereo unspecified),inhibition,Heme [1],inactive
same,Activity,Heme [2],inactive
C[C@@H]1CC[C@H]2[C@@H](C)C(=O)O[C@@H]3O[C@@]4(C)CC[C@@H]1[C@]32OO4,inhibition,Heme [1],inactive
same,Activity,Heme [2],inactive
COc1ccc(CCN(C)CCCC(C#N)(c2ccc(OC)c(OC)c2)C(C)C)cc1OC (stereo unspecified),inhibition,Heme [1],inactive
same,Activity,Heme [2],inactive
Fc1ccc(Cn2c(NC3CCNCC3)nc3ccccc32)cc1 [TECASTEMIZOLE],IC50,Plasmodium falciparum [3],3590 nM
same,IC50,Plasmodium falciparum [4],2230 nM
same,IC50,Plasmodium falciparum [6],4480 nM
[3H]C([3H])([3H])Oc1ccc(CCN2CCC(Nc3nc4ccccc4n3Cc3ccc(F)cc3)CC2)cc1 [[3H]-ASTEMIZOLE],Drug uptake,[14],20.9 cpm/uL
same,Drug uptake,[15],17.9 cpm/uL
same,Drug uptake,[16],179 cpm/uL
same,Drug uptake,[17],144 cpm/uL
same,Drug uptake,[18],2105 cpm/uL
same,Drug uptake,[19],2598 cpm/uL
same,Drug uptake,[20],19656 cpm/uL
same,Drug uptake,[21],21389 cpm/uL
C=C[C@H]1CN2CC[C@H]1C[C@H]2[C@H](O)c1ccnc2ccc(OC)cc12,inhibition,Heme [1],inactive
same,Activity,Heme [2],inactive
C=C[C@H]1CN2CC[C@H]1C[C@@H]2[C@@H](O)c1ccnc2ccc(OC)cc12,inhibition,Heme [1],Active
same,Activity,Heme [2],Active
[3H]c1nc2c([3H])c(Cl)c([3H])c([3H])c2c(N([3H])C([3H])(C([3H])([3H])[3H])C([3H])([3H])C([3H])([3H])C([3H])([3H])N(C([3H])([3H])C([3H])([3H])[3H])C([3H])([3H])C([3H])([3H])[3H])c1[3H] (stereo unspecified) [[3H]-CHLOROQUINE],IC50,Heme [1],5740 nM
CCN(CC)CCCC(C)Nc1ccnc2cc(Cl)ccc12 (stereo unspecified),inhibition,Heme [5]; tested as the 3H-labelled form,Active
same,Activity,Plasmodium falciparum [7],Active
same,Activity,Heme [2]; tested as the 3H-labelled form,inactive
Oc1ccc(CCN2CCC(Nc3nc4ccccc4n3Cc3ccc(F)cc3)CC2)cc1 [DESMETHEYLASTEMIZOLE],IC50,Plasmodium falciparum [3],106 nM
same,IC50,Plasmodium falciparum [4],56.8 nM
same,t1/2,Plasma,170 h
same,IC50,Heme [1],8130 nM
same,IC50,Plasmodium falciparum [6],117 nM
same,bioavailability,[22],95%
same,inhibition (INH),Plasmodium vinckei [23],<=81%
same,inhibition (INH),Plasmodium yoelii [9],40%
same,Activity,Plasmodium vinckei [24],inactive
same,Activity,Plasmodium yoelii [13],inactive

# From ChEMBL document CHEMBL1240313, “A clinical drug library screen identifies astemizole as an antimalarial agent” (Nat Chem Biol, 2006)
